Results from ChEMBL document CHEMBL4425129, “Exploring Basic Tail Modifications of Coumarin-Based Dual Acetylcholinesterase-Monoamine Oxidase B Inhibitors: Identification of Water-Soluble, Brain-Permeant Neuroprotective Multitarget Agents” (J Med Chem, 2016).
Activity calls are given as the source filed them. No cut-off for these calls is given here.

Legend:
[1] = biological target: Cholinesterase (Equus caballus) (UniProt P81908); test: Inhibition of equine serum BChE at 10 uM using butyrylthiocholine iodide as substrate preincubated for 20 mins followed by substrate addition measured for 5 mins by spectrophotometric Ellman's method relative to control
Summary of the method: (§1)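 BChE from equine serum (13 U/mg), Ellman spectrophotometric method run in 96-well format. Seven inhibitor concentrations, 10^-4 to 10^-10 M, each in triplicate. IC50 from non-linear regression of response against log(concentration). […] Mean of three independent experiments.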

Acetylcholinesterase [2] = biological target: T1, Acetylcholinesterase (Electrophorus electricus, UniProt O42275); test: Inhibition of electric eel AChE using acetylthiocholine iodide as substrate preincubated for 20 mins followed by substrate addition measured for 5 mins by spectrophotometric Ellman's method
[3] = biological target: T2, Amine oxidase [flavin-containing] A (Homo sapiens, UniProt P21397); test: Inhibition of human recombinant MAOA expressed in microsomes of baculovirus-infected insect cell at 10 uM using kynuramine as substrate preincubated for 20 mins followed by protein addition measured after 30 mins by fluorescence assay relative to control; details: 0.5 h
T2 sequence (P21397 whole entry): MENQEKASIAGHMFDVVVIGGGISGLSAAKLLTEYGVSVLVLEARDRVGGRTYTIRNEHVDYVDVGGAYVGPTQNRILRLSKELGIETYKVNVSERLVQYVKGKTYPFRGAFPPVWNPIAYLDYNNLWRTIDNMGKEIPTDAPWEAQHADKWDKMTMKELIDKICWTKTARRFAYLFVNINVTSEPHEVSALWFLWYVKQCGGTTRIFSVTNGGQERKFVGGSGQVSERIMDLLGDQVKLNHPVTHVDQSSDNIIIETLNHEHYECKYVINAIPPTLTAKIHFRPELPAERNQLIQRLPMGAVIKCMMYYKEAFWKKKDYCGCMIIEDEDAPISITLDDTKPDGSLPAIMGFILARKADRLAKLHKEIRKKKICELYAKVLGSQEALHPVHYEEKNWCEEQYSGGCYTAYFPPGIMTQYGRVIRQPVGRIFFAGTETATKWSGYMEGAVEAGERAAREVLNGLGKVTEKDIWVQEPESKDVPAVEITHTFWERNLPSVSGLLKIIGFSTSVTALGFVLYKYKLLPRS
Summary of the method: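 Recombinant human MAO A (baculovirus-infected insect cell microsomes) with kynuramine substrate; inhibitor preincubated 20 min at 37 °C, enzyme then added and incubated 30 min more. Fluorescence at ex/em 320/400 nm. […] Triplicates, three independent experiments.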

[4] = biological target: T3, Amine oxidase [flavin-containing] B (Homo sapiens, UniProt P27338); test: Inhibition of human recombinant MAOB expressed in microsomes of baculovirus-infected insect cell using kynuramine as substrate preincubated for 20 mins followed by protein addition measured after 30 mins by fluorescence assay
T3 sequence (P27338 whole entry): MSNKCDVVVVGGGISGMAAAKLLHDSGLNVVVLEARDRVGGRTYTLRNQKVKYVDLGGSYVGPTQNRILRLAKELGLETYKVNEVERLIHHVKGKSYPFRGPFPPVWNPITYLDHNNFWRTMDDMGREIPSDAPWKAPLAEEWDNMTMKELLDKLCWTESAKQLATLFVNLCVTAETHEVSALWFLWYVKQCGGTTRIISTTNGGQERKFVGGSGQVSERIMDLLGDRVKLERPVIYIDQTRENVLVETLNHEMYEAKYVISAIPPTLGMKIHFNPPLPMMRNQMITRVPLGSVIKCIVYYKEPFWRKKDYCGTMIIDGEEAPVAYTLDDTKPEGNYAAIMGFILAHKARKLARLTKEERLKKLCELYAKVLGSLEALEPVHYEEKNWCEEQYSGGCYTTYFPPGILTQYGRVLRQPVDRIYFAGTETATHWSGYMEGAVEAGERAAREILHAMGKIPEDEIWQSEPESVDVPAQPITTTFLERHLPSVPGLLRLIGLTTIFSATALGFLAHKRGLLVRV

SH-SY5Y [5] = test: Cytotoxicity against human SH-SY5Y cells assessed as inhibition of cell growth after 24 hrs by MTT assay; format: cell-based
Summary of the method: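 SH-SY5Y cells exposed 24 h at 37 °C to 0.1, 1, 5, 10 and 50 µM; viability read by MTT at 570 nm versus untreated cells. […] Means ± SD, n = 3.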

[6] = Apparent permeability across apical to basolateral side in MDCK2-MDR1 cells at 5 to 75 uM by UV-visible spectroscopic method; format: ADME, cell-based, Canis lupus familiaris; details: dog, MDCK-MDR1
Summary of the method: (§2)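 Acceptor concentrations measured by UV–visible spectroscopy against PBS calibration curves linear over 5–75 µM. Papp (cm/sec) = (VA/(area × time)) × ([drug]acceptor/[drug]initial). Triplicates, three experiments.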

SH-SY5Y [7] = test: Neuroprotective activity against rotenone-induced oxidative injury in human SH-SY5Y cells assessed as increase in cell viability at 10 uM after 24 hrs by MTT assay; format: functional, cell-based
Summary of the method: (§3)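 SH-SY5Y cells incubated 24 h with compound at 1 or 10 µM together with H2O2 300 µM, oligomycin-A 10 µM or rotenone 20 µM. Viability by MTT, as % of cells given neither insult nor compound. Triplicates, three repeats; mean ± SD; two-way ANOVA with Bonferroni post hoc test.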

[8] = Kinetic aqueous solubility of the compound in Tris-HCl buffer at pH 7.4 by turbidimetric method; format: physicochemical; details: for log(Kinetic_solubility): buffer
Summary of the method: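 DMSO stocks added in portions to 50 mM Tris-HCl pH 7.4 at room temperature. Light scattering read as UV absorbance increase at 580–780 nm; solubility from a bilinear fit of absorbance versus µL DMSO. Reported as logS (mol/L), mean ± SEM of three independent assays.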

[9] = biological target: T2, Amine oxidase [flavin-containing] A; test: Inhibition of human recombinant MAOA expressed in microsomes of baculovirus-infected insect cell using kynuramine as substrate preincubated for 20 mins followed by protein addition measured after 30 mins by fluorescence assay
Summary of the method: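 Recombinant human MAO A (baculovirus-infected insect cell microsomes) with kynuramine substrate; inhibitor preincubated 20 min at 37 °C, enzyme then added and incubated 30 min more. Fluorescence at ex/em 320/400 nm. Triplicates, three independent experiments.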

SH-SY5Y [10] = test: Neuroprotective activity against H2O2-induced oxidative injury in human SH-SY5Y cells assessed as increase in cell viability at 1 to 10 uM after 24 hrs by MTT assay; format: functional, cell-based; summary of the method: as §3
SH-SY5Y [11] = test: Neuroprotective activity against oligomycin-A-induced oxidative injury in human SH-SY5Y cells assessed as increase in cell viability at 1 uM after 24 hrs by MTT assay; format: functional, cell-based; summary of the method: as §3
[12] = Apparent permeability across basolateral to apical side in MDCK2-MDR1 cells at 5 to 75 uM by UV-visible spectroscopic method; format: ADME, cell-based, Canis lupus familiaris; details: dog, MDCK-MDR1; summary of the method: as §2
SH-SY5Y [13] = test: Neuroprotective activity against oligomycin-A-induced oxidative injury in human SH-SY5Y cells assessed as increase in cell viability at 10 uM after 24 hrs by MTT assay; format: functional, cell-based; summary of the method: as §3
SH-SY5Y [14] = test: Neuroprotective activity against rotenone-induced oxidative injury in human SH-SY5Y cells assessed as increase in cell viability at 1 uM after 24 hrs by MTT assay; format: functional, cell-based; summary of the method: as §3
[15] = Efflux ratio of apparent permeability across basolateral to apical side over apical to basolateral side in MDCK2-MDR1 cells at 5 to 75 uM by UV-visible spectroscopic method; format: ADME, cell-based, Canis lupus familiaris; details: dog, MDCK-MDR1
Summary of the method: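 Canine kidney MDCKII-MDR1 cells (retrovirally transfected with human MDR1 cDNA), cultured in DMEM and seeded at 100000 cells/cm2 on 0.4 µm-pore Transwell inserts. […] Apical-to-basolateral and basolateral-to-apical transport were measured, with compound quantified by UV-vis absorbance against PBS calibration curves (5–75 µM). ER = Papp BL-AP / Papp AP-BL. Triplicates, three experiments.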

[16] = Lipophilicity index, Log K of the compound at 1 mM by RP-HPLC method; format: physicochemical; details: 1000 µM
Acetylcholinesterase [17] = biological target: T1, Acetylcholinesterase; test: Mixed-type inhibition of electric eel AChE using S-acetylthiocholine as substrate preincubated for 20 mins followed by substrate addition measured for 5 mins by Lineweaver-Burk plot method
Cholinesterase = Cholinesterase (Equus caballus, UniProt P81908); test: Inhibition of equine serum BChE using butyrylthiocholine iodide as substrate preincubated for 20 mins followed by substrate addition measured for 5 mins by spectrophotometric Ellman's method; summary of the method: as §1
Cholinesterase, sequence (P81908 whole entry): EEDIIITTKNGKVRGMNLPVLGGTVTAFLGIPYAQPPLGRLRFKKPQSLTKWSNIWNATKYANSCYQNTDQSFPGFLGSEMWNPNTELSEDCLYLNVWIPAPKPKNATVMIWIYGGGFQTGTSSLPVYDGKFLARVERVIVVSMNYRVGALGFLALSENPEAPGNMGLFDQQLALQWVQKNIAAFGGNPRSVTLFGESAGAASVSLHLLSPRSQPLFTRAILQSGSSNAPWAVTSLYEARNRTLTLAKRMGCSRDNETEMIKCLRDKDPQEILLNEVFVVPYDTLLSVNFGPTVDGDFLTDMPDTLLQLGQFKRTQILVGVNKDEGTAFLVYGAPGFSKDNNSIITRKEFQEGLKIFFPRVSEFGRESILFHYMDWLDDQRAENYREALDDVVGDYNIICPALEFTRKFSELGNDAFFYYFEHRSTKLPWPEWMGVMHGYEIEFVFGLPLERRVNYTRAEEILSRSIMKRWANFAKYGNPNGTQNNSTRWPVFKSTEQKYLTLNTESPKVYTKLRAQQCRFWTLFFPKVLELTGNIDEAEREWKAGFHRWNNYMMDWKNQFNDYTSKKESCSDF

T1 sequence (O42275 whole entry): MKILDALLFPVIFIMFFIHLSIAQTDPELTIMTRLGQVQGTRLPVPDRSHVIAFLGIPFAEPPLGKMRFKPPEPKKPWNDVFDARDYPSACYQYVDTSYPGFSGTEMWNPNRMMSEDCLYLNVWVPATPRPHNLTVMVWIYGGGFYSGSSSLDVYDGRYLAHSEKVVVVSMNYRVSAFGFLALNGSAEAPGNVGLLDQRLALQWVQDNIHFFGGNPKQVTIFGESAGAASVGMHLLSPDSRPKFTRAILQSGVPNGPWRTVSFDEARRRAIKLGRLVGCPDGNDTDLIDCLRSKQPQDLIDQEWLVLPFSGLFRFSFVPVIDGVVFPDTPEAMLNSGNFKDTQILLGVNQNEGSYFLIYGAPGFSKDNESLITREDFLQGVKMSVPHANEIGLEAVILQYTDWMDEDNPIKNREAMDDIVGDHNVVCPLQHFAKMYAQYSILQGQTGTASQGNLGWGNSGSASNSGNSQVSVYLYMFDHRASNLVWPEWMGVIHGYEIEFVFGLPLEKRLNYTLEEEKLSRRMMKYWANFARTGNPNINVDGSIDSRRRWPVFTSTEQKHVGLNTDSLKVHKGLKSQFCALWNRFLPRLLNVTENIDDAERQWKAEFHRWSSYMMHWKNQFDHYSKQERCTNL
Cholinesterase (Equus caballus), sequence (P81908 whole entry): as the sequence (P81908 whole entry) above

| SMILES | inhibition [1] | IC50 (Acetylcholinesterase [2]) | inhibition at 10 µM [3] | IC50 [4] | IC50 (SH-SY5Y [5]) | Papp A→B at up to 75 µM [6] | Activity (SH-SY5Y [7]) | log(Kinetic_solubility) [8] | IC50 [9] | Activity (SH-SY5Y [10]) | Activity (SH-SY5Y [11]) | Papp B→A at up to 75 µM [12] | Activity (SH-SY5Y [13]) | Activity (SH-SY5Y [14]) | efflux ratio at up to 75 µM [15] | log K [16] | Ki (Acetylcholinesterase [17]) | solubility kinetic ([8]; Tris-HCl buffer, read-out: Kinetic_solubility) | IC50 (Cholinesterase) |
| --- | --- | --- | --- | --- | --- | --- | --- | --- | --- | --- | --- | --- | --- | --- | --- | --- | --- | --- | --- |
| Cc1c(C)c2ccc(OCC3CCN(Cc4ccc(Cl)cc4)CC3)cc2oc1=O | 19% | 9.57 µM | 37% | 0.614 µM |  |  |  |  |  |  |  |  |  |  |  |  |  |  |  |
| Cc1c(C)c2ccc(OCC3CCCN(C)C3)cc2oc1=O.Cl (racemic) | 19% | 0.8 µM |  | 0.137 µM | 30 µM | 22.3 ×10⁻⁶ cm/s | Active | -3.67 | 9.33 µM | Active | inactive | 20.2 ×10⁻⁶ cm/s | inactive | Active | 0.9 | 1.14 |  |  |  |
| Cc1c(C)c2ccc(OCC3CCCN(Cc4cccc(Br)c4)C3)cc2oc1=O.Cl (racemic) |  | 1.91 µM |  | 0.11 µM |  | 0.84 ×10⁻⁶ cm/s |  |  | 0.81 µM |  |  | 2.16 ×10⁻⁶ cm/s |  |  | 2.56 |  |  |  |  |
| Cc1c(C)c2ccc(OCC3CCCN(Cc4ccccc4)C3)cc2oc1=O.Cl (racemic) |  | 1.03 µM |  |  | 44 µM | 24.3 ×10⁻⁶ cm/s |  | -3.92 | 2.81 µM |  |  | 14.8 ×10⁻⁶ cm/s |  |  | 0.61 | 2.01 | 1.37 µM | 119 µM | 3.41 µM |
